Published values pooled from the literature.
Target: Serine/threonine-protein kinase WNK3 (WNK3, Homo sapiens, UniProt Q9BYP7)

COc1cnc(Nc2cccc(S(N)(=O)=O)c2)nc1N1CCN(c2ccccc2)C(=O)C1
remaining binding (binding; competition with immobilised ligand; 1 µM): 97%

CN(C)c1nccc(-c2cnn3ncccc23)n1
remaining binding (binding; 1 µM): 100%

FC(F)(F)Oc1cccc(-c2cnc3ccc(-c4ccncc4)nn23)c1
remaining binding (binding; competition with immobilised ligand; 5 µM): 77%

Cc1cnc(Nc2ccc(C(=O)N3CCC(N4CCCC4)CC3)cc2)nc1-c1cc2ccccc2s1
remaining binding (binding; competition with immobilised ligand; 1 µM): 100%

O=S(=O)(NC1CCC(c2cc(F)ccc2F)(S(=O)(=O)c2ccc(Cl)cc2)CC1)C(F)(F)F (stereo not shown)
remaining binding (cell-free assay; competition with immobilised ligand; 1 µM): 100%

O=C(c1ccc(Nc2nccc(-c3cc4ccccc4s3)n2)cc1)N1CCC(N2CCCC2)CC1
remaining binding (binding; competition with immobilised ligand; 1 µM): 100%

Cc1cc(-n2nc(Cc3cc(F)cc(C(F)(F)F)c3)nc2C)ccc1C(N)=O
remaining binding (cell-free assay; competition with immobilised ligand; 1 µM): 100%

CN(c1nccc(-c2cnn3ncccc23)n1)C1CC1
remaining binding (binding; 1 µM): 100%

CCN1CCN(Cc2ccc(C(=O)Nc3ccc(C)c(Oc4ccc5c(c4)CC(=O)N5)c3)cc2C(F)(F)F)CC1
remaining binding (binding; competition with immobilised ligand; 1 µM): 100%

Cn1nc(C(F)(F)F)cc1-c1cnc(N2CCc3cc(S(=O)(=O)Nc4c(F)cc(Cl)cc4F)cc(N4CCCC4=O)c32)nc1
remaining binding (cell-free assay; competition with immobilised ligand; 1 µM): 97%

CC1CCCN1c1nccc(-c2cnn3ncccc23)n1 (stereo not shown)
remaining binding (binding; 1 µM): 100%

CN(c1ccnc(CNc2nc(Nc3ccc4c(c3)CC(=O)N4)ncc2C(F)(F)F)n1)S(C)(=O)=O
remaining binding (cell-free assay; competition with immobilised ligand; 1 µM): 79%

N[C@@H]1CCN(c2nccc(-c3cnn4ncccc34)n2)C1
remaining binding (binding; 1 µM): 98%

C[C@@H](c1ccc(-n2cnc3c(N)ncnc32)cc1)N1CCc2nn(C)c(Cc3ccccc3)c2C1=O
remaining binding (binding; competition with immobilised ligand; 0.1 µM): 100%

C=CC(=O)N1CCC(C(=O)NCC(=O)N2CCN(c3nc(-c4cnc(N)nc4C(F)F)nc(N4CCOCC4)n3)CC2)CC1
remaining binding (binding; competition with immobilised ligand; 1 µM): 96%

CNCc1ccccc1-c1csc([C@H](C)Nc2nc(C)nc3cc(OC)c(OC)cc23)c1
remaining binding (cell-free assay; competition with immobilised ligand; 1 µM): 98%

O=C(c1ccc(Nc2ncc(Cl)c(-c3cc4ccccc4s3)n2)cc1)N1CCC(N2CCCC2)CC1
remaining binding (binding; competition with immobilised ligand; 1 µM): 100%

CCC(=O)N[C@H]1CC[C@@H](C(=O)N(C)c2ccc(-c3nc4ccccc4o3)cc2)C1
remaining binding (cell-free assay; competition with immobilised ligand; 1 µM): 92%

CN(CCCC(F)(F)F)c1nccc(-c2cnn3ncccc23)n1
remaining binding (binding; 1 µM): 100%

Nc1ncc2c(n1)-c1c([nH]c3ccc(C#CC4CC4)cc13)CCCC2
remaining binding (binding; competition with immobilised ligand; 1 µM): 89%

C[C@H]1CCN(c2nccc(-c3cnn4ncccc34)n2)C1
remaining binding (binding; 1 µM): 98%

O=C(Nc1c[nH]nc1C(=O)NC1CCNCC1)c1cc(F)cc(F)c1
remaining binding (binding; competition with immobilised ligand; 1 µM): 100%
